# Test results published in ChEMBL document CHEMBL1121642, “Synthesis and antiherpetic activity of some 4-[(aryloxy)alkyl]pyrazoles” (1981).
# Calls of active or inactive are those of the source. The calls are words filed in the database; no cut-off is given here.
# Columns and labels:
# Human alphaherpesvirus 2 [1] = assay: Tested in vitro for minimum inhibitory activity against Herpes simplex virus type -2 (HSV-2); Inactive; format: functional, organism-based
# Human alphaherpesvirus 2 [2] = assay: Tested in vitro for minimum inhibitory activity against Herpes simplex virus type -2 (HSV-2); format: functional
# Mus musculus [3] = assay: Effect on the survival rate of mouse infected with herpes genitalis (HSV-2) administered intravaginally at 5% dosage twice in a day; format: functional
# Outline: (§1)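 HSV-2 mouse genital model, infected intravaginally. Drug prepared in water + 1% gum tragacanth and given intravaginally b.i.d. via saturated cotton tampons, starting 4 h postinfection. Tampons were re-dosed with 0.02 mL 6 h after insertion and replaced daily. Test ended at day 14, with survivors assigned survival time >14 days. Read-out: % survival and average survival time.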
# Mus musculus [4] = assay: (§2) Effect on the survival rate of mouse infected with herpes genitalis (HSV-2) administered intravaginally at 2% dosage twice in a day; format: functional; outline: as §1
# Human alphaherpesvirus 2 [5] = assay: as §2; format: functional; outline: as §1
# Mus musculus [6] = species on record: Mus musculus; assay: Effect on the survival rate of mice infected intravaginally with Herpes simplex virus type -2 (HSV-2) at 1.25% dosage twice in a day; format: functional
# Outline: (§3)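 Mice infected intravaginally with a tampon (dental pellet) saturated with HSV suspension. Aqueous drug solution given intravaginally b.i.d. on cotton tampons, starting 4 h postinfection. Each tampon stayed in 24 h, was re-moistened with 0.02 mL drug 6 h after insertion, and was replaced daily. Deaths were recorded daily to 14 days. Read-out: % survival and average survival time, with survivors scored >14 days.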
# Mus musculus [7] = species on record: Mus musculus; assay: Effect on the survival rate of mice infected intravaginally with Herpes simplex virus type -2 (HSV-2) at 5% dosage twice in a day; format: functional; outline: as §3
# Mus musculus [8] = species on record: Mus musculus; assay: Effect on the survival rate of mice infected intravaginally with Herpes simplex virus type -2 (HSV-2) at 2.5% dosage twice in a day; format: functional; outline: as §3
MIC (Human alphaherpesvirus 2 [1]),MIC (Human alphaherpesvirus 2 [2]) [µg/mL],SMILES,also measured
inactive,,CCc1n[nH]c(CC)c1CCCCCCOc1ccccc1,
inactive,,CCc1nn(C(C)=O)c(CC)c1CCCCCCOc1ccc(OC)cc1Cl,
,3,COc1ccc(OCCCCCCc2c(C)n[nH]c2C)c(Cl)c1,
inactive,,CCc1n[nH]c(CC)c1CCCCCCOc1ccc(OC)cc1,
,6,CCc1nn(CCN(C)C)c(CC)c1CCCCCCOc1ccc(OC)cc1Cl,
,6,CCOC(=O)Cn1nc(CC)c(CCCCCCOc2ccc(OC)cc2Cl)c1CC,
inactive,,CCc1n[nH]c(CC)c1CCCCCCOc1ccc([N+](=O)[O-])cc1Cl,
,6,CCc1n[nH]c(CC)c1CCCCCCCOc1ccc(OC)cc1Cl,
,,O=C(O)CP(=O)(O)O [FOSFONET],Average survival (Mus musculus [3]): >13 days; Survival (Mus musculus [3]): 90%; Average survival (Mus musculus [4]): >13 days; Survival (Human alphaherpesvirus 2 [5]): 90%
inactive,,CCc1nn(CC(=O)O)c(CC)c1CCCCCCOc1ccc(OC)cc1Cl,
,6,CCc1n[nH]c(CC)c1CCCCCCOc1ccc(Cl)cc1,
,0.7,COc1ccc(OCCCCCCc2c(C)nn(C)c2C)c(Cl)c1,
,3,CCc1nn(-c2ccccc2)c(CC)c1CCCCCCOc1ccc(OC)cc1Cl,
inactive,,CCc1n[nH]c(CC)c1CCCCCCOc1ccc(SC)cc1Cl,
inactive,,CCc1nn(CC(F)(F)F)c(CC)c1CCCCCCOc1ccc(OC)cc1Cl,
,6,CCc1nn(C)c(CC)c1CCCCCCOc1ccc(OC)cc1Cl,
,3,CCc1n[nH]c(CC)c1CCCCCCOc1ccc([S+](C)[O-])cc1Cl (configuration not stated),

SMILES,MIC (Human alphaherpesvirus 2 [1]),MIC (Human alphaherpesvirus 2 [2]) [µg/mL],also measured
CCc1n[nH]c(CC)c1CCCCCCOc1ccc(OC)cc1Cl,,6,Average survival (Mus musculus [6]): >10 days; Survival (Mus musculus [6]): 30%; Average survival (Mus musculus [7]): >11 days; Survival (Mus musculus [7]): 60%; Average survival (Mus musculus [8]): >11 days; Survival (Mus musculus [8]): 40%
